Ins promoter up: MIN6 insulin promoter up-regulation. MIN6 insulin promoter-GFP reporter, high-content imaging; active compounds read high. z-score at 5 µM. hit rate 0.3% among 190,000;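 active = z-score above 3 at 5 µM with at least 500 cells counted in the well; inconclusive = wells under 500 cells, flagged as cytotoxic or low count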
SR-BI uptake up: enhances SR-BI lipid uptake from DiI-HDL; CHO ldlA[mSR-BI] cells, DiI-HDL uptake fluorescence, 3 h; 100 = double the neutral-control signal; activation, % at 12.5 µM; hit rate 0.096% among 320,000;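 active = mean replicate activation of at least 60% and every replicate at or above 60%; inconclusive = mean or all-replicate condition met, but not both; inactive = mean below 60% and not all replicates reaching 60%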;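 also: 0% = median plate neutral-control signal and 100% = twice that signal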
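Test system: SR-BI-overexpressing, LDLR-lacking CHO cells; Medium: Ham's F12 with 0.5% BSA, HEPES 25 mM, pH 7.4; Schedule: 3 h, 37 °C; Technique: bottom-read fluorescence, 550/595 nm.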
beta cell repl: MIN6 beta-cell proliferation induction | MIN6 cells proliferation, ATPlite luminescence, 48 h; cells starved in 0.2% serum; 100% = growth in 10% serum | proliferation, % at 10 µM | hit rate 0.29% among 330,000 | AID 2380;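 active = compounds whose signal lies at least 3.5 SD above the mean of all wells on their plate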;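 also: 0% = DMSO-treated cells in low-serum medium and 100% = 10% serum control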
SR-BI DiI inh: mouse SR-BI HDL lipid transfer inhibition | Q61009 | ldlA[mSR-BI] CHO cells, DiI-HDL uptake fluorescence, 3 h | inhibition, % at 12.5 µM | hit rate 0.96% among 320,000 | AID 488896;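 active = mean replicate inhibition of at least 70% and a set share of replicates each scoring 70 or more; inconclusive = meets just one of the two criteria; inactive = fails both criteria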;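 also: 0% = median of neutral control wells and 100% = median of positive control wells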
Target sequence (Q61009 whole entry, looked up): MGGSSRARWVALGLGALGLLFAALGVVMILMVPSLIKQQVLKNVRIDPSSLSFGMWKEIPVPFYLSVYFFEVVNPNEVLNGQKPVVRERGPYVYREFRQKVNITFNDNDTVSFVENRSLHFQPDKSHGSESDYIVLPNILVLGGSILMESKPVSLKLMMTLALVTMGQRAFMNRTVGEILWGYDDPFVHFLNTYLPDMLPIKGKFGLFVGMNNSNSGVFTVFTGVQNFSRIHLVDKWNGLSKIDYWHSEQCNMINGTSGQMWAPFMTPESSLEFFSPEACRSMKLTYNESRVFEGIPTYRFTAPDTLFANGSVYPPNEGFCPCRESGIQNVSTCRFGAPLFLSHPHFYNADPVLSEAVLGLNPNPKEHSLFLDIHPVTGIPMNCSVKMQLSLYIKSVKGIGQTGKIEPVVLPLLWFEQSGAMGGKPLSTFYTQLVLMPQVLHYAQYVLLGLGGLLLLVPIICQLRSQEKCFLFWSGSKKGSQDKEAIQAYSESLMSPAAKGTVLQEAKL
Calb FLC: affects C. albicans growth with fluconazole; C. albicans CaCi-2 + fluconazole, Alamar Blue growth, 48 h; growth inhibition, % (test concentration not listed); hit rate 0.57% among 300,000; AID 1979;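 active = growth inhibition above about 58% in most replicates, limit read from the data, passing the limit was not always enough; inconclusive = exactly half the replicates above a set limit; inactive = most replicates below a set limit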;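 also: all wells also contain fluconazole at 8 µg/ml as a sub-toxic cotreatment; 0% = median of DMSO wells and 100% = median of geldanamycin control wells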
HTR2A ag: activates the mouse 5-HT2A serotonin receptor. CHO-K1 mHTR2A beta-arrestin complementation, luminescence; percent of 30 µM serotonin response. activation, % at 7.6 µM. hit rate 0.66% among 360,000. P35363;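 active = activation above a run cutoff, the mean activation of all tested compounds plus 3 SD, cut at about 14% in these data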;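 also: 0% = plate median of compound wells and 100% = 30 µM serotonin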
* hit, by the source's call; ? = inconclusive; / = no result shown. This is a sample that favours compounds with a hit; in the whole collection about 2.4% have one here.

SMILES	Ins promoter up	SR-BI uptake up	beta cell repl	SR-BI DiI inh	Calb FLC	HTR2A ag
CCOC(=O)C1CCCN(c2cc(C)nc3cc(-c4ccc(F)cc4)nn23)C1 (configuration not stated)	-0.34	-47.7	-1.7	47.7	104.1*	-3.0
CC(=O)OC1CC2(C)/C(=N\O)CCC2C2CCc3cc(O)ccc3C12 (configuration not stated)	/	-9.9	-3.6	9.9	11.7	0.5
O=C1CC(SC(=Nc2ccccc2)Nc2ccccc2)C(=O)N1c1cccc2ccccc12 (configuration not stated)	0	-92.8	-3.0	92.8*	-3.1	-0.6
C=CCSc1nnc(NC(=O)c2cccc(S(=O)(=O)N3CCOCC3)c2)s1	3.22*	/	1.7	/	-14.6	4.7
COc1cc2ccccc2cc1C(=O)N(CCN(C)C)c1nc2ccc(Br)cc2s1	/	-31.6	-7.8	31.6	101.8*	-10.9
N#Cc1c(/N=C/C=C/c2ccccc2)sc2c1CCCC2	1.35	25.2	-2.9	-25.2	1.7	16.3*
COc1ccc(-c2cc(C(=O)Nc3ccc(O)cc3)c3ccccc3n2)cc1OC	/	-81.2	-3.2	81.2*	0.4	0.4
CCOC(=O)N1CCN(Cc2ccc(O)c3ncccc23)CC1	-0.26	/	-3.9	/	82.4*	/
CCOc1cccc(C(=O)Nc2ccc(N3CCCC3)cc2)c1	/	-74.7	-0.4	74.7*	-18.9	-0.5
CC(=O)NC(c1ccc(Cl)cc1Cl)c1ccc2cccnc2c1O (configuration not stated)	/	3.0	-3.9	-3.0	-0.9	-4.2
CCn1c(CN2CCCCCC2=O)nnc1SCc1cnc(-c2ccccc2)s1	-3.13	1.2	-1.0	-1.2	78.3*	-5.8
COc1ccc(O)c(/C=N/NC(=O)c2c(C)nnn2-c2nonc2N)c1	0.76	-100.6	1.8	100.6*	62.6*	-4.5
COc1cccc(N=Nc2ccc3ccccc3c2O)c1	/	-71.8	-4.8	71.8*	1.6	0.7
Cc1ccc(C2(C)NC(=O)N(CC(=O)N3CCN(C(=O)c4cccs4)CC3)C2=O)cc1 (configuration not stated)	/	7.8	-4.8	-7.8	/	-4.7
CC1C(=O)N(Cc2cn(Cc3ccco3)nn2)CCS(=O)(=O)N1Cc1ccc(-c2ccc(Cl)cc2)cc1 (configuration not stated)	/	/	/	/	/	-1.9
CCCCCCc1cc2cc(S(=O)(=O)c3ccc(Cl)cc3)c(=O)oc2cc1O	0	7.7	-8.3	-7.7	-2.4	-3.7
CC(=O)Nc1cccc(CCc2nc3ccccc3[nH]2)c1	/	?	0.5	-134.6	-5.4	2.9
O=S(=O)(c1cccc(F)c1)N1CCN(Cc2cc3c(cc2Br)OCCO3)CC1	/	11.1	-6.5	-11.1	/	1.8
CCC(Oc1ccccc1)C(=O)Nc1ncc([N+](=O)[O-])s1 (configuration not stated)	-0.19	-20.5	-2.4	20.5	93.9*	2.2
COc1cccc2[nH]c3c(N4CCc5ccccc5C4)ncnc3c12	-0.27	/	-6.1	/	-0.9	/
CC(C)(C)n1nnnc1C(c1ccccc1)N1CCN(C/C=C/c2ccccc2)CC1 (configuration not stated)	/	/	/	/	/	-3.5
COc1ccc(C(=O)N=c2sc3c(C)ccc(OC)c3n2C)cc1	-1.05	-77.1	-4.2	77.1*	-0.3	-1.3
Cc1cccc(N=Cc2cc3c(cc2[N+](=O)[O-])OCO3)c1	0.41	8.1	-3.5	-8.1	?	1.2
C/C(=N\NC(=O)c1cccc(N/N=C(\C)c2ccccc2)c1)c1ccccc1	-0.71	-79.0	/	79.0*	/	-1.9
COc1ccc(Nc2ncnc3sc(-c4ccccc4)cc23)cc1OC	-0.38	-93.1	-2.4	93.1*	4.0	-2.4
SMILES	Ins promoter up	SR-BI uptake up	beta cell repl	SR-BI DiI inh	Calb FLC	HTR2A ag
O=C(CSC1=NCCN1)NC12CC3CC(CC(C3)C1)C2	2.34	-73.2	-3.2	73.2*	5.5	-4.8
O=C(Cc1ccccc1[N+](=O)[O-])OCc1cccc([N+](=O)[O-])c1	/	/	-2.8	/	-0.9	/
CC(=O)NC(c1ccc2ccccc2c1)c1ccc2cccnc2c1O (configuration not stated)	/	20.8	-3.8	-20.8	-4.4	-9.0
CN(CC(=O)Nc1ccc(OC(F)(F)F)cc1)C(=O)/C=C/c1cc2c(cc1[N+](=O)[O-])OCO2	/	-2.7	-5.0	2.7	/	-7.1
O=c1c(F)cn(C2CCCO2)c(=O)n1Cc1c(F)cccc1Cl (configuration not stated)	0.43	-18.7	1.8	18.7	106.9*	0.1
Cc1cc(Br)c(OCc2ccc(C(=O)N/N=C3\CC4CC=CC34)cc2)c(Br)c1 (configuration not stated)	/	-84.1	-1.6	84.1*	1.6	2.6
CN1CCc2cc3c(c4c2[C@H]1[C@H](O)c1ccccc1-4)OCO3	-0.26	-6.4	-0.7	6.4	94.5*	-5.1
Cc1cc(C)cc(-n2c(=O)c3sccc3n(CC(=O)NCc3ccco3)c2=O)c1	4.64*	22.2	4.1	-22.2	4.5	-0.6
CCC(C)C(=O)Nc1ccc([N+](=O)[O-])cc1OC (configuration not stated)	-0.49	-1.6	-2.5	1.6	4.7	2.9
CC(C)=CCC[C@H](C)C[C@@H]1Cc2[nH][nH]c(=O)c2[C@@H](c2ccc(F)cc2)O1	/	/	/	/	/	-2.6
C=CCc1cccc(/C=N/NC(=O)CNc2ccccc2OC)c1O	-0.26	-17.0	-5.8	17.0	92.6*	-4.0
Cc1ccc(S(=O)(=O)N(C)c2ccc(OCC(=O)Nc3nnc(C4CC4)s3)cc2)cc1	-0.11	-30.0	/	30.0	63.1*	-8.4
COc1ccc(C2=CSC(/N=C/c3ccc(F)cc3)=NN2)cc1	-0.51	-75.4	-1.9	75.4*	-8.7	-3.1
O=C(O)C1C2C=CC(C2)C1C(=O)NCc1cccc(Cl)c1 (configuration not stated)	/	15.8	-3.1	-15.8	0.6	4.2
Cc1c(CCOC(=O)C23CC4CC(CC(C4)C2)C3)sc[n+]1Cc1ccccc1	-0.7	25.2	-5.7	-25.2	57.2	-2.3
COc1cccc(/C=N/NC(=O)C(=O)Nc2ccccc2OC(F)(F)C(F)F)c1	-0.26	1.8	-1.1	-1.8	1.3	-4.1
Cc1cccn2cc(-c3c[nH]c4ccccc34)nc12	0.37	-23.7	-3.2	23.8	-2.3	-4.8
Cc1ccccc1/C=C1\SC(=S)N(/N=C/c2cc([N+](=O)[O-])ccc2O)C1=O	0.25	-7.1	-6.0	7.1	84.8*	-2.9
COC(=O)c1[nH]c2cc(C)ccc2c1NC(=O)CN1CCN(c2ccccc2OC)CC1	-1.57	-76.3	1.9	76.3*	-8.8	9.8
O=C(CN1C(=O)/C(=C/c2ccccc2)SC1=S)NNC(=O)c1ccccc1O	0.63	-3.8	-4.0	3.8	84.3*	1.1

Compound activity as filed in PubChem.
